Experimental findings from ChEMBL document CHEMBL1137481, “Discovery of platelet-type 12-human lipoxygenase selective inhibitors by high-throughput screening of structurally diverse libraries” (Bioorg Med Chem, 2007) are described below.

Each structure is given as a SMILES string.

Test [1] addresses T1, Polyunsaturated fatty acid lipoxygenase ALOX12 (Homo sapiens) (UniProt P18054).
T1 sequence (whole entry): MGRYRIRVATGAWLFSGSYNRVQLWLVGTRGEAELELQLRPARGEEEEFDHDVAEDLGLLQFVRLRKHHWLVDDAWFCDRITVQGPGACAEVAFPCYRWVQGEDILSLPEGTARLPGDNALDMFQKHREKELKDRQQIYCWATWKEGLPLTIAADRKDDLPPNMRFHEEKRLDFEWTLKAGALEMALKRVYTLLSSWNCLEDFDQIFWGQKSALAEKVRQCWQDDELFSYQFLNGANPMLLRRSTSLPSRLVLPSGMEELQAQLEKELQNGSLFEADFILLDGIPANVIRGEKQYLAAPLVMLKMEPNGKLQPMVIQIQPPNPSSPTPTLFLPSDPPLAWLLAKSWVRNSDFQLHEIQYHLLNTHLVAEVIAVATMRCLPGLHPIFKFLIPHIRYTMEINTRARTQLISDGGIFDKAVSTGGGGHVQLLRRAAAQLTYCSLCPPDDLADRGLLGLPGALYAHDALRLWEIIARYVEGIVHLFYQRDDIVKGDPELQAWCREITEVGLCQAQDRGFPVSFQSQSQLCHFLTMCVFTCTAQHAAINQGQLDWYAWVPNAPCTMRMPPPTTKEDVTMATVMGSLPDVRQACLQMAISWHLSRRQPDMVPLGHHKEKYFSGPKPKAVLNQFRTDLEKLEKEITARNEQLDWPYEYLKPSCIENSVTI
Description: Inhibition of human 12-hLO at 40 uM by HTP assay. In a few lines: (§1)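 384-well xylenol orange endpoint assay. 30 µM substrate (arachidonic acid for 12-hLO in 25 mM Hepes pH 8.0; linoleic acid for 15-hLO-1 in 25 mM HEPES pH 7.5), 0.1% Triton X-100. Inhibitor at 40 µM final from DMSO. Reactions started with ~40 nM enzyme and stopped at ~35% completion with 100 µM xylenol orange and 150 µM ferrous ammonium sulfate in 25 mM H2SO4. Read at 560 nm after 30 min dark shaking. Triplicate, normalised to no-enzyme and DMSO controls.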

The target in test [2] is T1, Polyunsaturated fatty acid lipoxygenase ALOX12 (Homo sapiens). In words: Inhibition of human 12-hLO at 10 uM by MI assay. In a few lines: (§2)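 One-point manual continuous assay at 23 °C, stirred, following conjugated diene at 234 nm. 12-hLO (~40 nM, His6-tagged) with arachidonic acid in 25 mM Hepes pH 8, 0.01% Triton X-100. 15-hLO-1 (~40 nM) with linoleic acid in 25 mM Hepes pH 7.5, 0.01% Triton X-100. 10 µM inhibitor.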

Test [3] deals with T2, Polyunsaturated fatty acid lipoxygenase ALOX15 (Homo sapiens) (UniProt P16050).
T2 sequence (whole entry): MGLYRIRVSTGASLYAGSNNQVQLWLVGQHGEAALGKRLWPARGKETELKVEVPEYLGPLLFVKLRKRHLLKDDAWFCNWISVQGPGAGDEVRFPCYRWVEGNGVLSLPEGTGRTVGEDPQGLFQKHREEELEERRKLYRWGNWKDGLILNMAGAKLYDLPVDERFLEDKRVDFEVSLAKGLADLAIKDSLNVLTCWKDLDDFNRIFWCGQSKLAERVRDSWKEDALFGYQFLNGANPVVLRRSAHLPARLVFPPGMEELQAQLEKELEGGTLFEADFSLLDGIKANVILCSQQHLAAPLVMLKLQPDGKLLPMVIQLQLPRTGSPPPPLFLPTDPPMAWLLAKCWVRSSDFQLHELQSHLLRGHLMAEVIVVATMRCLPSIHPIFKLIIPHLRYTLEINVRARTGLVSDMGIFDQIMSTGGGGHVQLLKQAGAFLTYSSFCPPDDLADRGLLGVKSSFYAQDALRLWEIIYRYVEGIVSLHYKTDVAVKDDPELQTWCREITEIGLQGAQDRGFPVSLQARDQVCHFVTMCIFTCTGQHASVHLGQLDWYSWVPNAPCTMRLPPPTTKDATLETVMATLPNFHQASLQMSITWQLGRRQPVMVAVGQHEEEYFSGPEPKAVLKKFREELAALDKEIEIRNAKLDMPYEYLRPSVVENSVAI
Description: Inhibition of human 15-hLO1 at 40 uM by HTP assay. The method in brief:
as §1

The target in test [4] is T2, Polyunsaturated fatty acid lipoxygenase ALOX15 (Homo sapiens). In words: Inhibition of human 15-hLO1 at 10 uM by MI assay. The method in brief:
as §2

Test [5] deals with T3, Polyunsaturated fatty acid lipoxygenase ALOX12 (Homo sapiens, UniProt P18054).
T3 sequence (P18054 whole entry): T1 sequence (whole entry)
Description: Inhibition of human 12-hLO. The method in brief:
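Rate from conjugated diene formation at 234 nm, room temperature (23 °C), stirred 2 mL reactions. 12-hLO (N-terminal His6-tagged, ~40 nM) with arachidonic acid in 25 mM Hepes pH 8, 0.01% Triton X-100. 15-hLO-1 (His6-tagged, ~40 nM) with linoleic acid, 15-hLO-2 (1 µM, SF9-expressed) with arachidonic acid, both in 25 mM Hepes pH 7.5, 0.01% Triton X-100. Rates at various inhibitor concentrations fit to saturation curve for IC50.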

In test [6] the target is T4, Polyunsaturated fatty acid lipoxygenase ALOX15 (Homo sapiens, UniProt P16050).
T4 sequence (P16050 whole entry): T2 sequence (whole entry)
In words: Inhibition of human 15-hLO1.

For another test, the species on record is Homo sapiens. In words: Selectivity for 12-hLO over 15-hLO1. In a few lines:
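Ratio of IC50 for 15-hLO-1 over IC50 for 12-hLO. Both come from the 234 nm conjugated-diene rate assay: 12-hLO with arachidonic acid at pH 8, 15-hLO-1 with linoleic acid at pH 7.5, 0.01% Triton X-100, 23 °C. IC50 taken from saturation-curve fits.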

As to `Oc1cccc2ccc(SSc3ccc4cccc(O)c4n3)nc12`, the inhibition (in general, the drop in the measured response relative to a control, in per cent) in test [1] came to 71%; in test [2], 0%; in test [3], 39%; in test [4] it was 0%.

For `O=C(O)c1cc(C(=O)C(=O)c2cc(C(=O)O)c(O)c3ccccc23)c2ccccc2c1O`, the inhibition in test [1] amounted to 46%; in test [2] it was 88%; in test [3] it was 0%; in test [4], 0%. Further, the IC50 – broadly, the concentration that gives 50% inhibition – in test [5] is 0.15 µM.

`C[C@H](c1nccs1)N(C)C(=O)[C@H](C[C@H](C)C(Cl)(Cl)Cl)NC(=O)C[C@H](C)C(Cl)(Cl)Cl` [NEODYSIDENIN]: in test [5], the IC50 was greater than 100 µM and the affinity, expressed as Ki, was 17 µM.

With `Oc1c(Cl)cc(C(c2cc(Cl)c(O)c(Cl)c2)C(c2cc(Cl)c(O)c(Cl)c2)c2cc(Cl)c(O)c(Cl)c2)cc1Cl`, the inhibition in test [1] stood at 70%; in test [2] it was 100%; in test [3] it was 37%; in test [4], 36%. This compound registered an IC50 in test [5] of 0.21 µM.

Regarding `C[C@H](NC(=O)[C@H](C[C@H](C)C(Cl)(Cl)Cl)N(C)C(=O)C[C@H](C)C(Cl)(Cl)Cl)c1nccs1` [DYSIDENIN], the Ki (as a rule, a measure of affinity in units of concentration, obtained from inhibition or displacement) in test [5] was 9 µM; in test [6], 8 µM. The Ratio Ki in the test listed under Homo sapiens was found to be 1.

Turning to `COc1c(O)cc2oc3cc(O)c(CC=C(C)C)c(O)c3c(=O)c2c1CC=C(C)C` [MANGOSTIN], the inhibition in test [1] came out at 47%; in test [2], 100%; in test [3] it was 12%; in test [4], 36%. In test [5], the IC50 is 0.58 µM.
